# Statin myotox sup: protects C2C12 myotubes from simvastatin toxicity; ATP luminescence, 48 h; scaled: DMSO 0, geranylgeraniol control 100; rescue of ATP level, % at 7.49 µM; actives 0.78% (n = 330,000);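 active = mean ATP rescue above about 67%, or every replicate alone reaching that limit, limit read from the data, passing the limit was not always enough; inconclusive = no clear call, values can overlap the other calls; inactive = mean under the limit and some replicate under it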;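 note: myotubes were challenged with 10 µM simvastatin during compound exposure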
# DENV2 CPE: protects cells from dengue virus 2 cytopathic effect | DENV2-infected cells, cytopathic effect rescue, plate reader | CPE inhibition, % at 9.99 µM | actives 1.7% (n = 350,000); in the data active = CPE inhibition above about 20%, passing the limit was not always enough; inconclusive = no clear call, values can overlap the other calls; tested in BHK-21 cells;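 note: 0% = median of neutral control wells and 100% = median of positive control wells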
# E-selectin induc: induces E-selectin expression in human endothelial cells; HUVEC E-selectin immunofluorescence imaging; normalized: neutral wells 0, TNF-alpha wells 100; activation, % at 7.58 µM; actives 0.37% (n = 260,000);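 active = mean E-selectin-positive cell signal at least 10% of the positive control, reached in at least 60% of replicates, without over 20% cell loss; inconclusive = no rule given, readout overlaps actives, possibly toxicity-flagged; inactive = the rest, including those meeting only one limit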
# Target sequence (P16581 whole entry, looked up): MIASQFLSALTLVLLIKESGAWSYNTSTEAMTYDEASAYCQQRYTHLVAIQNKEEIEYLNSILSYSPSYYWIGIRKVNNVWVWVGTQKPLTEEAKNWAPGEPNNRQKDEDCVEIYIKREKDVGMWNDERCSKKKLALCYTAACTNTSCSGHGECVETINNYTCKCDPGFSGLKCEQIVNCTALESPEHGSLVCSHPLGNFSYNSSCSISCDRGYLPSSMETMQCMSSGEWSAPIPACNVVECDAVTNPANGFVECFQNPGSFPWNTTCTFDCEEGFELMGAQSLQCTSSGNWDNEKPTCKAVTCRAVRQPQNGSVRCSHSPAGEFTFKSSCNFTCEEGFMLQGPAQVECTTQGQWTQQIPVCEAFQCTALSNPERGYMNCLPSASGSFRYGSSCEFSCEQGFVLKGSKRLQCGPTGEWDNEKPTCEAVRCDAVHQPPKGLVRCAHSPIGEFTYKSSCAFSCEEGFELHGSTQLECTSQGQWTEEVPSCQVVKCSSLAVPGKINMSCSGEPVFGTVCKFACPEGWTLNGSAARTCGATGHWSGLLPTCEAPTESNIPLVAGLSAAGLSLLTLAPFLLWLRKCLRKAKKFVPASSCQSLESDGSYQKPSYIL
#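 Test system: HUVEC | Signal: Immunofluorescence imaging | Read-out: Percent E-selectin-positive cells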
# Active calls of the source: *; ? = inconclusive; . = not tested or not shown. In the library only some 2.2% were active in any assay of this set; here they are far more common.
SMILES,Statin myotox sup,DENV2 CPE,E-selectin induc
C[C@H](CO)N1C[C@H](C)[C@H](CN(C)Cc2ccc3c(c2)OCO3)Oc2ccc(NC(=O)Cc3ccccc3)cc2CC1=O,7,4,0
CN(C)S(=O)(=O)c1ccc(C(=O)Nc2ccccc2[N+](=O)[O-])cc1,.,-4,.
O=C(C1CC1)N1CC[C@@H]2[C@H]1c1cc(C#Cc3ccccc3F)ccc1N[C@@H]2CO,-5,29*,0
C[C@H]1CN([C@@H](C)CO)C(=O)c2cccc(NC(=O)Nc3ccc(C(F)(F)F)cc3)c2O[C@@H]1CN(C)C(=O)Nc1ccc(F)cc1,-96,0,0
C=CCn1c(COc2cccc(C)c2)nnc1SCC(=O)c1c(N)n(C)c(=O)n(C)c1=O,-1,3,0
CC(C)C#Cc1cnc2c(c1)C(=O)N([C@@H](C)CO)C[C@@H](C)[C@@H](CN(C)C(=O)CC1CC1)O2,.,-4,0
CCC(=O)N1C[C@H](O)COC[C@H]2O[C@@H](CC(=O)N3CCCCC3)CC[C@@H]21,4,8,0
N#Cc1ccc(-c2ccc3c(c2)[C@@H]2[C@@H](CCN2C(=O)C2CCCC2)[C@H](CO)N3)cc1,.,2,0
C[C@@H]1CCCCO[C@@H](CN(C)Cc2ccccc2)[C@H](C)CN([C@@H](C)CO)C(=O)c2cc(NS(=O)(=O)c3cccs3)ccc2O1,.,2,.
CO[C@@H]1CN(C)C(=O)c2cc(NC(=O)c3cc(C)on3)ccc2OC[C@H](C)NC[C@@H]1C,-5,4,0
COc1cc2c(cc1OC)C(c1ccccc1)N(C(=O)CCl)CC2 (centres undefined),168*,.,.
C[C@@H]1CN([C@H](C)CO)C(=O)c2cc(NC(=O)Cc3ccccc3)ccc2O[C@@H](C)CCCCO[C@@H]1CN(C)C(=O)Cc1ccccc1,-87,8,0
CCOC(=O)c1sc(NC(=O)c2ccncc2)c(C#N)c1C,.,43*,0
Cc1cc2ncn(/N=C/c3ccc(-c4ccccc4)o3)c2cc1C,146*,.,.
COc1cccc2c1C(=O)c1c(O)c3c(c(O)c1C2=O)CC(O)(C(C)=O)CC3OC1CC(O)C(O)C(C)O1 (centres undefined),.,3,1
COc1ccc(NC(=O)Nc2ccc3c(c2)C(=O)N([C@@H](C)CO)C[C@@H](C)[C@@H](CN(C)C(=O)NC(C)C)O3)cc1,3,14,0
Cc1ccc(C(=O)NCC2(c3ccccc3)CCCC2)cc1,121*,.,.
COc1ccccc1CN1[C@@H]2c3ccc(C4=CCCC4)c(=O)n3C[C@H]1[C@H](CO)[C@H]2C(=O)N(C)C,-1,5,0
O=C1C(Cl)=C(N2CCCCCC2)C(=O)N1c1ccc(Cl)cc1,6,76*,0
C[C@@H]1CN([C@@H](C)CO)C(=O)c2cc(C#CCN(C)C)cnc2O[C@@H]1CN(C)Cc1ccc2c(c1)OCO2,8,2,0
COc1cc(NC(=O)COC(=O)CO/N=C(\C)c2ccc3c(c2)OCO3)cc(OC)c1OC,.,1,180*
COc1ccc(S(=O)(=O)Nc2ccc3c(c2)CC(=O)N([C@H](C)CO)C[C@H](C)[C@H](CN(C)Cc2ccc(Oc4ccccc4)cc2)O3)cc1,5,9,1
C[C@@H]1CN([C@H](C)CO)C(=O)Cc2cc(NC(=O)C3CCCCC3)ccc2O[C@@H]1CN(C)S(=O)(=O)c1cn(C)cn1,-8,?,0
CC(C)C(NS(=O)(=O)c1ccc2c(c1)C(C)(C)C(=O)N2C)C(=O)NCc1ccccc1Cl (centres undefined),17,80*,0
CN1C(=O)c2cc(NC(=O)c3ccc(C#N)cc3)ccc2OC[C@H]2O[C@@H](CC(=O)NC3Cc4ccccc4C3)CC[C@@H]21,52,75*,0
SMILES,Statin myotox sup,DENV2 CPE,E-selectin induc
CCNC(=O)C[C@@H]1CC[C@H]2[C@@H](COc3ccc(NC(=O)c4ccc(F)c(F)c4)cc3C(=O)N2C)O1,0,-3,0
COc1ccc(S(=O)(=O)N(C)C[C@@H]2Oc3ncc(-c4ccncc4)cc3C(=O)N([C@@H](C)CO)C[C@@H]2C)cc1,-9,51*,1
C[C@H](CO)N1C[C@H](C)[C@H](CN(C)Cc2ccc(C(F)(F)F)cc2)OCCCC[C@H](C)Oc2ccc(NC(=O)Cc3ccccc3)cc2C1=O,-96,8,0
CCN(CC)c1ccc2cc(C=O)c(=O)oc2c1,2,.,.
C[C@@H]1CN([C@H](C)CO)C(=O)c2cc(NS(=O)(=O)c3cccs3)ccc2O[C@@H](C)CCCCO[C@@H]1CN(C)Cc1ccc(C(F)(F)F)cc1,92*,4,0
COc1cccc2sc3cc(NCc4ccc(C)o4)ccc3c(=O)c12,4,56*,-1
CCCNC(=O)N1CC2(CN(S(=O)(=O)c3ccccc3)C2)c2c(n(C)c3cc(OC)ccc23)[C@H]1CO,.,-4,0
Cc1ccc(C2CC(c3cccs3)=NN2C(=O)c2ccc(Br)o2)cc1 (centres undefined),93*,.,.
C[C@H]1CN([C@@H](C)CO)C(=O)Cc2cc(NC(=O)Nc3cccc4ccccc34)ccc2O[C@H]1CN(C)Cc1ccccc1,-25,15,0
CN(C)C(=O)C[C@@H]1C=C[C@H](NC(=O)NC2CCCCC2)[C@H](CO)O1,1,-10,0
CCOc1ccc(S(=O)(=O)N2CCCCC2)cc1NC(=O)C1CCCC1,-4,-5,0
O=C(c1cccc(F)c1)N1C[C@H]2[C@@H](c3ccccc31)[C@H](CO)N2C(=O)Cc1ccccc1,-13,5,0
COc1cccc(C(=O)Nc2ccc3c(c2)C(=O)N(C)C[C@H](OC)[C@@H](C)CN(C(C)=O)[C@H](C)CO3)c1,6,64*,0
Cc1ccc(-c2nc3ncccc3o2)cc1N,7,1,0
O=C(Nc1ccccc1)[C@H]1[C@H](CO)[C@H]2Cn3c(cccc3=O)[C@@H]1N2C(=O)c1ccccc1,-9,-9,0
Nn1c(SCC(=O)N2CCCC2)nnc1C1CCCCC1,1,-5,.
CN(C)C(=O)[C@@H]1[C@@H](CO)[C@@H]2Cn3c(ccc(-c4ccccc4)c3=O)[C@@H]2N1C(=O)c1ccccn1,5,3,0
O=C1Nc2ccccc2C(=O)N(C2CCCC2)C1C(=O)NC1CC1 (centres undefined),.,35*,0
COc1cccc(NC(=O)N[C@H]2C=C[C@H](CC(=O)Nc3ccc(-c4ccccc4)cc3)O[C@H]2CO)c1,15,5,0
COc1ccc2c3c([nH]c2c1)[C@@H](CO)N(C(=O)C1CCOCC1)CC31CN(C)C1,.,90*,0
CCCC(=O)N1C[C@@H]2[C@H](c3ccccc31)[C@@H](CO)N2C(=O)Nc1ccccc1,-11,-3,1
C[C@@H]1CN([C@H](C)CO)C(=O)c2cc(NC(=O)Nc3ccccc3)ccc2O[C@H]1CN(C)S(C)(=O)=O,-11,-15,-1
COc1ccc(-n2c(COc3cccc4ccccc34)nnc2SCC#N)cc1,-5,.,.
CCOc1ccccc1NC(=O)C1CCCN(S(=O)(=O)c2ccc(OC)c(C)c2)C1 (centres undefined),122*,.,.
CS(=O)(=O)c1nc(S(=O)(=O)c2ccc(Cl)cc2)c(N2CCC(O)CC2)s1,85*,1,0

# High-throughput results from PubChem BioAssay.
